In ChEMBL document CHEMBL1125150, “Arabinofuranosylpyrrolo[2,3-d]pyrimidines as potential agents for human cytomegalovirus infections” (J Med Chem, 1990):

Key:
[1] = Tested in vitro for cytotoxicity against the monkey kidney cells (BSC-1 cells).; type: functional, cell-based; conditions: Cercopithecidae
In short: (§1)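 Uninfected HFF or BSC-1 cells in the plaque-reduction plates were scored visually at 35- and 60-fold magnification on a 0 to 4+ scale on the staining day. IC50 was taken by regression against log concentration.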

HFF = assay: Tested in vitro for cytotoxicity against the normal human diploid cells (HFF cells).; type: functional, cell-based; in short: as §1
Human betaherpesvirus 5 [2] = assay: Tested in vitro for antiviral activity against human cytomegalovirus (HCMV) in yield reduction assay.; type: functional
Human alphaherpesvirus 1 [3] = assay: Tested in vitro for antiviral activity against HSV-1 in plaque reduction assay.; type: functional, organism-based
In short: (§2)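 Plaque reduction used HSV-1 strain S-148 on BSC-1 (African green monkey kidney) monolayers. The inoculum held about 100 PFU, and compounds were dissolved in the overlay medium. IC50 was regressed from percent inhibition against log concentration. Acyclovir or ganciclovir positive controls were run, with sets rejected if the control deviated >1.5 SD from its mean.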

Human betaherpesvirus 5 [4] = assay: Tested in vitro for antiviral activity against human cytomegalovirus (HCMV) in plaque reduction assay.; type: functional, organism-based
In short: (§3)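 HCMV Towne strain (plaque-purified P0) was used on HFF monolayers. The inoculum held about 50 PFU, and compounds were dissolved in the overlay medium. Plaques were enumerated. IC50 came from linear regression of percent inhibition against log concentration. Acyclovir or ganciclovir served as positive control, and a set was rejected if the control deviated >1.5 SD from its mean.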

[5] = Tested in vitro for cytotoxicity against the human neoplastic cell line (KB cells).; type: functional, cell-based
In short: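 KB cells were grown in MEM(H) with 10% calf serum. Incorporation of radiolabelled precursors into DNA, RNA and protein was measured. Separate IC50s came from regression against log concentration and the three were averaged. Values are averages of two to five experiments.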

L1210 [6] = assay: Tested in vitro for antiproliferative activity against growth rate of L1210 cells.(delayed growth inhibition); type: functional, Mus musculus; set-up: concentration or dose not given beside the values
In short: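 L1210 cells were grown in static suspension in Fischer's medium with drug for 4 days. Growth rate was the control-to-treated ratio of population doubling times. For delayed inhibition it was taken over 48–96 h, when control doubling time averaged 22 h. IC50 is the concentration halving growth rate relative to control.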

L1210 [7] = assay: Tested in vitro for antiproliferative activity against growth rate of L1210 cells.; type: functional, Mus musculus
In short: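 L1210 cells were grown in static suspension in Fischer's medium with a range of compound concentrations, and growth rate was followed over 4 days. Growth rate was the control-to-treated ratio of population doubling times. It was scored separately for 0–48 h and 48–96 h, and the lower value was kept. IC50 was the concentration giving 50% of the control growth rate.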

Human alphaherpesvirus 1 [8] = assay: Tested in vitro for antiviral activity against HSV-1 in yield reduction assay.; type: functional
Human alphaherpesvirus 2 [9] = assay: Tested for activity against the human foreskin fibroblasts herpes simplex virus-2 (HSV-2) cell lines; type: functional, organism-based
In short: (§4)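 Plaque reduction used HSV-2 (MS strain) in HFF cells and HSV-1 (E-377 strain) in primary rabbit kidney cells. Monolayers got 20–50 PFU for 1 h at 37 °C, then an agarose overlay holding serial 5-fold drug dilutions in MEM(E). Neutral red staining on day 3 preceded plaque counts against untreated controls. Values average two or more experiments.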

Human alphaherpesvirus 1 [10] = assay: Tested for activity against the monkey kidney herpes simplex virus-1 (HSV-1) cell lines; type: functional, organism-based; in short: as §2
Human alphaherpesvirus 1 [11] = assay: Tested for activity against the rabbit kidney herpes simplex virus-1 (HSV-1) cell lines; type: functional, organism-based; in short: as §4
Human alphaherpesvirus 1 [12] = assay: Tested for visual cytotoxicity against monkey kidney herpes simplex virus-1 (HSV-1) cell lines; type: functional, organism-based; in short: as §1
Human alphaherpesvirus 1 [13] = assay: Tested for visual cytotoxicity against rabbit kidney herpes simplex virus-1 (HSV-1) cell lines; type: functional, organism-based
Human betaherpesvirus 5 [14] = assay: Tested for activity against human cytomegalovirus (HCMV) in human foreskin fibroblasts cell lines using plaque assay; type: functional, organism-based; conditions: Human betaherpesvirus 5, Fibroblast; in short: as §3
Human betaherpesvirus 5 [15] = assay: Tested for visual cytotoxicity against the human cytomegalovirus (HCMV) cell lines in human foreskin fibroblasts; type: functional, organism-based; in short: as §1
Mus musculus [16] = assay: Tested for effect on the mortality of mice inoculated with MCMV at 16.7 mg/kg at 24 hr; type: functional
In short: (§5)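 Female Swiss Webster mice, 3 weeks old, were infected ip with 2 × 10⁵ PFU of MCMV Smith strain. Groups of 15 received drug ip twice daily for 5 days, starting at the stated hour after inoculation. Mice were watched daily for 21 days, and final mortality and mean day of death were scored. Fisher exact test (mortality) and Mann-Whitney U test (mean day of death) were used against placebo. Uninfected drug-toxicity controls were 10 mice.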

Mus musculus [17] = assay: Tested for effect on the mortality of mice inoculated with MCMV at 16.7 mg/kg at 48 hr; type: functional; in short: as §5
Mus musculus [18] = assay: Tested for effect on the mortality of mice inoculated with MCMV at 5.6 mg/kg at 12 hr; type: functional; in short: as §5
Mus musculus [19] = assay: Tested for effect on the mortality of mice inoculated with MCMV at 5.6 mg/kg at 24 hr; type: functional; in short: as §5
Mus musculus [20] = assay: Tested for effect on the mortality of mice inoculated with MCMV at 5.6 mg/kg at 48 hr; type: functional; in short: as §5
Mus musculus [21] = assay: Tested for effect on the mortality of mice inoculated with MCMV at 50 mg/kg at 12 hr; type: functional; in short: as §5
Mus musculus [22] = assay: Tested for effect on the mortality of mice inoculated with MCMV at 50 mg/kg at 24 hr; type: functional; in short: as §5
Mus musculus [23] = assay: Tested for effect on the mortality of mice inoculated with MCMV at 50 mg/kg at 48 hr; type: functional; in short: as §5
Murid betaherpesvirus 1 [24] = assay: Tested for activity against mouse cytomegalovirus (MCMV) in mouse embryo fibroblasts using plaque assay; type: functional, organism-based
In short: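 MCMV Smith strain was plated on primary mouse embryo fibroblasts at 20–50 PFU per monolayer, with 1 h at 37 °C. Serial 5-fold drug dilutions in twice-concentrated MEM(E) were mixed with 1% agarose as overlay. A further drug-free overlay was added on day 4. Cultures were stained with neutral red on day 7 and plaques counted against untreated controls. Values average two or more experiments.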

Murid betaherpesvirus 1 [25] = assay: Tested for visual cytotoxicity against the mouse cytomegalovirus (MCMV) in mouse embryo fibroblasts; type: functional, organism-based
Human alphaherpesvirus 2 [26] = assay: Tested for visual cytotoxicity against the human foreskin fibroblasts herpes simplex virus-2 (HSV-2) cell lines; type: functional, organism-based
Mus musculus [27] = assay: Tested for effect on the mortality of mice inoculated with MCMV at 16.7 mg/kg at 12 hr; type: functional; in short: as §5
[28] = Human betaherpesvirus 5, read-out: IC90

N#Cc1cn([C@@H]2O[C@H](CO)[C@@H](O)[C@@H]2N=[N+]=[N-])c2ncnc(N)c12
IC50 [1]: > 100 µM
IC50 (HFF): 55 µM
IC90 (Human betaherpesvirus 5 [2]; [28]): 37 µM
IC50 (Human alphaherpesvirus 1 [3]): > 100 µM
IC50 (Human betaherpesvirus 5 [4]): 34 µM
IC50 [5]: 151 µM
Control (L1210 [6]): 14%

N#Cc1cn([C@@H]2O[C@H](CO)[C@@H](O)[C@@H]2Br)c2ncnc(N)c12
IC50 [1]: > 100 µM
IC50 (HFF): 181 µM
IC90 (Human betaherpesvirus 5 [2]; [28]): 90 µM
IC50 (Human alphaherpesvirus 1 [3]): > 100 µM
IC50 (Human betaherpesvirus 5 [4]): 162 µM
Control (L1210 [6]): 16%

N#Cc1cn([C@@H]2O[C@H](CO)[C@@H](O)[C@@H]2I)c2ncnc(N)c12
IC50 [1]: > 100 µM
IC50 (HFF): 100 µM
IC90 (Human betaherpesvirus 5 [2]; [28]): 20 µM
IC50 (Human alphaherpesvirus 1 [3]): > 100 µM
IC50 (Human betaherpesvirus 5 [4]): 40 µM
Control (L1210 [6]): 24%

NC(=O)c1cn([C@@H]2O[C@H](CO)[C@@H](O)[C@@H]2Br)c2ncnc(N)c12
IC50 [1]: > 100 µM
IC50 (HFF): > 100 µM
IC50 (Human alphaherpesvirus 1 [3]): > 100 µM
IC50 (Human betaherpesvirus 5 [4]): > 100 µM
Control (L1210 [7]): 92%

Nc1nc2c(ncn2COC(CO)CO)c(=O)[nH]1 [GANCICLOVIR]
IC50 [1]: > 100 µM
IC50 (HFF): > 100 µM
IC90 (Human betaherpesvirus 5 [2]): 1.8 µM
IC90 (Human alphaherpesvirus 1 [8]): 1.2 µM
IC50 (Human betaherpesvirus 5 [4]): 9.2 µM
IC50 [5]: > 100 µM

N#Cc1cn([C@@H]2O[C@H](CO)[C@@H](O)[C@@H]2Cl)c2ncnc(N)c12
IC50 [1]: > 100 µM
IC50 (HFF): 140 µM
IC90 (Human betaherpesvirus 5 [2]; [28]): 75 µM
IC50 (Human alphaherpesvirus 1 [3]): > 100 µM
IC50 (Human betaherpesvirus 5 [4]): 21 µM
Control (L1210 [6]): 24%

NC(=O)c1cn([C@@H]2O[C@H](CO)[C@@H](O)[C@@H]2N)c2ncnc(N)c12
IC50 [1]: > 100 µM
IC50 (HFF): > 100 µM
IC50 (Human alphaherpesvirus 1 [3]): > 100 µM
IC50 (Human betaherpesvirus 5 [4]): > 100 µM
IC50 [5]: > 100 µM
Control (L1210 [6]): 46%

NC(=O)c1cn([C@@H]2O[C@H](CO)[C@@H](O)[C@@H]2I)c2ncnc(N)c12
IC50 [1]: > 100 µM
IC50 (HFF): 100 µM
IC50 (Human alphaherpesvirus 1 [3]): > 100 µM
IC50 (Human betaherpesvirus 5 [4]): > 100 µM
Control (L1210 [6]): 38%

N#Cc1cn([C@@H]2O[C@H](CO)[C@@H](O)[C@@H]2N)c2ncnc(N)c12
IC50 [1]: > 100 µM
IC50 (Human alphaherpesvirus 2 [9]): 114 µM
IC50 (HFF): > 100 µM
IC90 (Human betaherpesvirus 5 [2]; [28]): 110 µM
IC50 (Human alphaherpesvirus 1 [10]): > 100 µM
IC50 (Human alphaherpesvirus 1 [11]): 117 µM
IC50 (Human alphaherpesvirus 1 [12]): > 100 µM
IC50 (Human alphaherpesvirus 1 [13]): 350 µM
IC50 (Human alphaherpesvirus 1 [3]): > 100 µM
IC50 (Human betaherpesvirus 5 [14]): 14 µM
IC50 (Human betaherpesvirus 5 [15]): > 100 µM
IC50 (Human betaherpesvirus 5 [4]): 14 µM
IC50 [5]: 105 µM
Control (L1210 [6]): 48%
MDD (Mus musculus [16]): 4.7 mean day of death
mortality at 16.7 mg/kg (Mus musculus [16]): 100%
MDD (Mus musculus [17]): 4.6 mean day of death
mortality at 16.7 mg/kg (Mus musculus [17]): 100%
MDD (Mus musculus [18]): 4.5 mean day of death
mortality at 5.6 mg/kg (Mus musculus [18]): 100%
MDD (Mus musculus [19]): 4.6 mean day of death
mortality at 5.6 mg/kg (Mus musculus [19]): 93%
MDD (Mus musculus [20]): 5.6 mean day of death
mortality at 5.6 mg/kg (Mus musculus [20]): 100%
MDD (Mus musculus [21]): 4.1 mean day of death
mortality at 50 mg/kg (Mus musculus [21]): 73%
MDD (Mus musculus [22]): 4.4 mean day of death
mortality at 50 mg/kg (Mus musculus [22]): 100%
MDD (Mus musculus [23]): 4.9 mean day of death
mortality at 50 mg/kg (Mus musculus [23]): 87%
IC50 (Murid betaherpesvirus 1 [24]): 13 µM
IC50 (Murid betaherpesvirus 1 [25]): > 350 µM
IC50 (Human alphaherpesvirus 2 [26]): 350 µM
MDD (Mus musculus [27]): 4.6 mean day of death
mortality at 16.7 mg/kg (Mus musculus [27]): 93%

Nc1nc2c(ncn2COCCO)c(=O)[nH]1 [ACYCLOVIR]
IC50 [1]: > 100 µM
IC50 (HFF): > 100 µM
IC90 (Human betaherpesvirus 5 [2]; [28]): 90 µM
IC90 (Human alphaherpesvirus 1 [8]): 7 µM
IC50 [5]: > 100 µM

[N-]=[N+]=N[C@H]1[C@H](O)[C@@H](CO)O[C@H]1n1cc(C(N)=O)c2c(N)ncnc21
IC50 [1]: > 100 µM
IC50 (HFF): 66 µM
IC90 (Human betaherpesvirus 5 [2]; [28]): 100 µM
IC50 (Human alphaherpesvirus 1 [3]): > 100 µM
IC50 (Human betaherpesvirus 5 [4]): 28 µM
IC50 [5]: 179 µM
Control (L1210 [6]): 12%

NC(=O)c1cn([C@@H]2O[C@H](CO)[C@@H](O)[C@@H]2Cl)c2ncnc(N)c12
IC50 [1]: > 100 µM
IC50 (HFF): > 100 µM
IC50 (Human alphaherpesvirus 1 [3]): > 100 µM
IC50 (Human betaherpesvirus 5 [4]): > 100 µM
Control (L1210 [6]): 73%
